Converted amounts (≈) assume the structure as drawn.
target: T1, Bifunctional epoxide hydrolase 2 (Homo sapiens, UniProt P34913); experiment: Inhibition of recombinant human sEH expressed in baculovirus infected insect Sf9 cells using CMNPC as substrate assessed as 6-methoxy-2-naphthadehyde level after 10 mins by fluorescence assay
T1 sequence (P34913 whole entry): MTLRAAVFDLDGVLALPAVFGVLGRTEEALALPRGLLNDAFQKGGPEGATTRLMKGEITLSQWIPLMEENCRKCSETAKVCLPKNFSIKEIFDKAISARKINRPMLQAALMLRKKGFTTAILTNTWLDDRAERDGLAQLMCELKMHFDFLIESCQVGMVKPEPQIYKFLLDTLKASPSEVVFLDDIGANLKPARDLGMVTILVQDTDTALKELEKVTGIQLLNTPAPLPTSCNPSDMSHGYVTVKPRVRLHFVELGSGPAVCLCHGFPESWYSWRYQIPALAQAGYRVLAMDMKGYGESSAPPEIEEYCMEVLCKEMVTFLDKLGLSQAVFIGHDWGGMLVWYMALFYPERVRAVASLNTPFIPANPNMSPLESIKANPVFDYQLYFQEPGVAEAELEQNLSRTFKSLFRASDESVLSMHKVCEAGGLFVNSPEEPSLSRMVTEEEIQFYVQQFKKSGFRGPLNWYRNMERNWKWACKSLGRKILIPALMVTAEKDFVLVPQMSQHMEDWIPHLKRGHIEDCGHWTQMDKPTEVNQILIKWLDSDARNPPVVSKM
Outline: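 Recombinant human sEH (6xHis-tagged, expressed in Sf9 cells, tag removed with TEV protease, purified by metal affinity then anion exchange; 1 nM) preincubated with compound in DMSO for 10 min in 25 mM Bis–Tris/HCl pH 7.0 at 30 °C. CMNPC substrate added (5 µM). 6-Methoxy-2-naphthaldehyde read at ex 330/em 465 nm over 10 min. IC50 by regression of ≥5 points; mean of three runs.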

IC50 [nM] | SMILES
8.2 | CCOP(=O)(OCC)C(Nc1ccc(CCNC(=O)C23CC4CC(CC(C4)C2)C3)cc1)C(C)(C)C (stereo not given)
41 | CCOP(=O)(OCC)C(CC(C)(C)C)Nc1ccc(CNC(=O)C23CC4CC(CC(C4)C2)C3)cc1 (stereo not given)
3.4 | CCOP(=O)(OCC)C(Nc1ccc(CNC(=O)Cc2ccc3ccccc3c2)cc1)C(C)(C)C (stereo not given)
69 | CCOP(=O)(OCC)C(Nc1ccc(CNC(=O)C23CC4CC(CC(C4)C2)C3)cc1)C(=O)c1ccccc1 (stereo not given)
186 | CCOP(=O)(OCC)C(Nc1ccc(CNC(=O)C23CC4CC(CC(C4)C2)C3)cc1)c1ccc2ccccc2c1 (stereo not given)
3.8 | CC(C)(C)C(Nc1ccc(CNC(=O)NC23CC4CC(CC(C4)C2)C3)cc1)P(=O)(OCC(F)(F)F)OCC(F)(F)F (stereo not given)
1.7 | CC(C)OP(=O)(OC(C)C)C(Nc1ccc(CNC(=O)NC23CC4CC(CC(C4)C2)C3)cc1)C(C)(C)C (stereo not given)
230 | CCOP(=O)(OCC)C(Nc1ccc(CNC(=O)C23CC4CC(CC(C4)C2)C3)cc1)c1ccc(C(=O)OC)cc1 (stereo not given)
26 | CCCCOP(=O)(OCCCC)C(Nc1ccc(CNC(=O)C23CC4CC(CC(C4)C2)C3)cc1)C(C)(C)C (stereo not given)
3 | CCOP(=O)(OCC)C(Nc1ccc(CNC(=O)C2CCc3ccccc3C2)cc1)C(C)(C)C (stereo not given)
199 | CCOP(=O)(OCC)C(Nc1ccc(CNC(=O)C23CC4CC(CC(C4)C2)C3)cc1)c1ccc(OC)cc1 (stereo not given)
17 | CCOP(=O)(OCC)C(Nc1ccc(CNC(=O)c2ccc3cc(O)ccc3c2)cc1)C(C)(C)C (stereo not given)
58 | CCCC(Nc1ccc(CNC(=O)C23CC4CC(CC(C4)C2)C3)cc1)P(=O)(OCC)OCC (stereo not given)
192 | CCOP(=O)(OCC)C(Nc1ccc(CNC(=O)C23CC4CC(CC(C4)C2)C3)cc1)c1ccc(C(C)(C)C)cc1 (stereo not given)
21 | CCOP(=O)(OCC)C(Nc1ccc(CNC(=O)C23CC4CC(CC(C4)C2)C3)cc1)C1CC1 (stereo not given)
30 | CC(C)(C)C(Nc1ccc(CNC(=O)C23CC4CC(CC(C4)C2)C3)cc1)P(=O)(OCC(F)(F)F)OCC(F)(F)F (stereo not given)
130 | CCOP(=O)(OCC)C(Nc1ccc(CNC(=O)C23CC4CC(CC(C4)C2)C3)cc1)c1ccc(C)cc1 (stereo not given)
0.96 | CCOP(=O)(OCC)C(Nc1ccc(CNC(=O)NC23CC4CC(CC(C4)C2)C3)cc1)C(C)(C)C (stereo not given)

IC50 [nM] | SMILES
108 | CCOP(=O)(OCC)C(Nc1ccc(CNC(=O)C23CC4CC(CC(C4)C2)C3)cc1)c1ccc(C#N)cc1 (stereo not given)
3 | CCCCOP(=O)(OCCCC)C(Nc1ccc(CNC(=O)NC23CC4CC(CC(C4)C2)C3)cc1)C(C)(C)C (stereo not given)
5.1 | CCOP(=O)(OCC)C(Nc1ccc(CNC(=O)C23CC4CC(CC(C4)C2)C3)cc1)C(C)(C)C (stereo not given)
185 | CCOP(=O)(OCC)C(Nc1ccc(CNC(=O)C23CC4CC(CC(C4)C2)C3)cc1)c1ccncc1 (stereo not given)
37 | CCOP(=O)(OCC)C(Nc1ccc(NC(=O)C23CC4CC(CC(C4)C2)C3)cc1)C(C)(C)C (stereo not given)
16 | CC(C)COP(=O)(OCC(C)C)C(Nc1ccc(CNC(=O)C23CC4CC(CC(C4)C2)C3)cc1)C(C)(C)C (stereo not given)
42 | CC(C)(C)C(Nc1ccc(CNC(=O)C23CC4CC(CC(C4)C2)C3)cc1)P(=O)(OCc1ccccc1)OCc1ccccc1 (stereo not given)
6.7 | CC(C)OP(=O)(OC(C)C)C(Nc1ccc(CNC(=O)C23CC4CC(CC(C4)C2)C3)cc1)C(C)(C)C (stereo not given)
1.8 | CC(C)COP(=O)(OCC(C)C)C(Nc1ccc(CNC(=O)NC23CC4CC(CC(C4)C2)C3)cc1)C(C)(C)C (stereo not given)
23 | CCOP(=O)(OCC)C(Nc1ccc(CNC(=O)C2CCCCC2)cc1)C(C)(C)C (stereo not given)
24 | CCOP(=O)(OCC)C(Nc1ccc(CNC(=O)c2ccc(OC(F)(F)F)cc2)cc1)C(C)(C)C (stereo not given)
2.6 | CC(C)(C)C(Nc1ccc(CNC(=O)NC23CC4CC(CC(C4)C2)C3)cc1)P(=O)(OCc1ccccc1)OCc1ccccc1 (stereo not given)
120 | CCOP(=O)(OCC)C(Nc1ccc(CNC(=O)C23CC4CC(CC(C4)C2)C3)cc1)c1ccc(F)cc1 (stereo not given)
1.9 | CCOP(=O)(OCC)C(Nc1ccc(CNC(=O)CC23CC4CC(CC(C4)C2)C3)cc1)C(C)(C)C (stereo not given)
46 | CCOP(=O)(OCC)C(Nc1ccc(CNC(=O)C23CC4CC(CC(C4)C2)C3)cc1)C1CCCCC1 (stereo not given)
> 1000 | CCOP(=O)(OCC)C(Nc1ccc(COC(=O)C23CC4CC(CC(C4)C2)C3)cc1)C(C)(C)C (stereo not given)
45 | CCOP(=O)(OCC)C(Nc1ccc(CNC(=O)C23CC4CC(CC(C4)C2)C3)cc1)c1ccccc1 (stereo not given)
43 | CCOP(=O)(OCC)C(Nc1ccc(CCC(=O)NC23CC4CC(CC(C4)C2)C3)cc1)C(C)(C)C (stereo not given)

test system: not listed separately; experiment: Aqueous solubility of the compound in sodium phosphate buffer at pH 7.4 at 25 +/- 1.5 degC by light scattering method; format: physicochemical
Outline: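 Compound stock in DMSO added at varied concentrations to 0.1 M sodium phosphate pH 7.4, final DMSO:buffer 5:95 (v/v). Turbidity read as OD at 650 nm at 25 ± 1.5 °C. Signal-to-noise ≥2 counted as insoluble. Mean of three separate measurements.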

solubility kinetic [µM] | SMILES
78 (≈ 38.7 µg/mL) | CCOP(=O)(OCC)C(Nc1ccc(CNC(=O)Cc2ccc3ccccc3c2)cc1)C(C)(C)C (stereo not given)
78 (≈ 39.4 µg/mL) | CCOP(=O)(OCC)C(Nc1ccc(CNC(=O)NC23CC4CC(CC(C4)C2)C3)cc1)C(C)(C)C (stereo not given)
125 (≈ 61.3 µg/mL) | CCOP(=O)(OCC)C(Nc1ccc(CNC(=O)C23CC4CC(CC(C4)C2)C3)cc1)C(C)(C)C (stereo not given)
62 (≈ 31.3 µg/mL) | CCOP(=O)(OCC)C(Nc1ccc(CNC(=O)CC23CC4CC(CC(C4)C2)C3)cc1)C(C)(C)C (stereo not given)
